Key:
[1] = target: T1, Cytochrome P450 11B2, mitochondrial (Homo sapiens, UniProt P19099); experiment: Inhibition of human CYP11B2 expressed in V79 cells incubated for 1 hr before 11-deoxycorticosterone substrate addition by HTRF-based assay; assay type: cell-based
T1 sequence (P19099 whole entry): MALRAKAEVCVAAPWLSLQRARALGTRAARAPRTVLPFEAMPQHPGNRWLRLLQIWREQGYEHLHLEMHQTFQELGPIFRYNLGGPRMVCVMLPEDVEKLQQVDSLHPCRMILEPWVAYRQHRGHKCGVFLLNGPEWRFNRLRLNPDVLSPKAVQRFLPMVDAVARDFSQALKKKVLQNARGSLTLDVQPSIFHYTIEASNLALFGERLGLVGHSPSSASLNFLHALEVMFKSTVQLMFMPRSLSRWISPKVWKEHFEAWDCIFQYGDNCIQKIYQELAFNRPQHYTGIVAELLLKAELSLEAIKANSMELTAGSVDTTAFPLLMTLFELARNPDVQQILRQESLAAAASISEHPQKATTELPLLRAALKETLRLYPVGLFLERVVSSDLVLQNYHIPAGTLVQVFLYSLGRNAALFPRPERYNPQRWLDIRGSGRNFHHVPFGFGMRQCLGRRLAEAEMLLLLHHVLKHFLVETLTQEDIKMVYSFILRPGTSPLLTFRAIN
Method in brief: (§1)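 Human CYP11B2 and CYP11B1 inhibition was tested in cell-based assays. Selectivity was taken as the hCYP11B1 IC50 divided by the hCYP11B2 IC50.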

[2] = target: T2, Cytochrome P450 11B1, mitochondrial (Homo sapiens, UniProt P15538); experiment: Inhibition of human CYP11B1 expressed in V79 cells incubated for 1 hr before 11-deoxycortisol substrate addition by HTRF-based assay; assay type: cell-based; method in brief: as §1
T2 sequence (P15538 whole entry): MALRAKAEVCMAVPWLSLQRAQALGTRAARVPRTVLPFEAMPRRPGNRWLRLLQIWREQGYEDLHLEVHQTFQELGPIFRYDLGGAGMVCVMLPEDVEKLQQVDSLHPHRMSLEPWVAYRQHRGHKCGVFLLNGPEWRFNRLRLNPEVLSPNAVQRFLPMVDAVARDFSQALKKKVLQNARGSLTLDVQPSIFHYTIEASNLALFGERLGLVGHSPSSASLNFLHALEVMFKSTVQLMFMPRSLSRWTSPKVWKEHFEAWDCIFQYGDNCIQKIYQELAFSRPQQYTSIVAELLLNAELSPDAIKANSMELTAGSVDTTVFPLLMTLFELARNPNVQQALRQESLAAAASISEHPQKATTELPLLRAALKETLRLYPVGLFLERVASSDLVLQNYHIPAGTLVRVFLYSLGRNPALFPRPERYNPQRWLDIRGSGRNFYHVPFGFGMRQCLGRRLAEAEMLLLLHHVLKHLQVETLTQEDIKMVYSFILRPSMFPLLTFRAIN

Homo sapiens = species on record: Homo sapiens; experiment: Selectivity index, ratio of IC50 for human CYP11B1 to IC50 for human CYP11B2; method in brief: as §1

CS(=O)(=O)c1ccc2c(c1)nc(-c1cccnc1)n2C1CC1
IC50 [1]: > 1000 nM
IC50 [2]: > 10000 nM

Cc1cncc(-c2nc3cc(F)c(F)cc3n2C2CC2)c1C
IC50 [1]: 0.2 nM
IC50 [2]: 17.7 nM
Ratio IC50 (Homo sapiens): 74

FC(F)(F)c1ccc2c(c1)nc(-c1cccnc1)n2C1CC1 [MSD-CYP11B2-Negative-control]
IC50 [1]: > 10000 nM
IC50 [2]: > 10000 nM

COc1cncc(-c2nc3cc(F)c(F)cc3n2C2CC2)c1
IC50 [1]: 0.4 nM
IC50 [2]: 250 nM
Ratio IC50 (Homo sapiens): 606

COc1ccc2nc(-c3cccnc3)n(C3CC3)c2c1
IC50 [1]: 24 nM
IC50 [2]: 1980 nM
Ratio IC50 (Homo sapiens): 83

N#Cc1ccc2c(c1)nc(-c1cccnc1)n2C1CC1
IC50 [1]: 1770 nM
IC50 [2]: > 10000 nM
Ratio IC50 (Homo sapiens): > 6

Fc1ccc2c(c1)nc(-c1cccnc1)n2C1CC1
Ratio IC50 (Homo sapiens): 142

c1cncc(-c2nc3ccccc3n2C2CC2)c1
IC50 [1]: 49 nM
IC50 [2]: > 8330 nM
Ratio IC50 (Homo sapiens): > 170

N#Cc1ccc2nc(-c3cccnc3)n(C3CC3)c2c1
IC50 [1]: 1.2 nM
Ratio IC50 (Homo sapiens): 309

Fc1ccc2nc(-c3cccnc3)[nH]c2c1
IC50 [1]: > 10000 nM
IC50 [2]: 1990 nM
Ratio IC50 (Homo sapiens): < 1

Cc1ccncc1-c1nc2cc(F)c(F)cc2n1C1CC1
IC50 [1]: 10.2 nM
IC50 [2]: 723 nM
Ratio IC50 (Homo sapiens): 71

Fc1ccc2nc(-c3cccnc3)n(C3CCC3)c2c1
IC50 [1]: > 5000 nM
IC50 [2]: > 10000 nM

CC(C)n1c(-c2cccnc2)nc2ccc(F)cc21
IC50 [1]: 138 nM
IC50 [2]: 3920 nM
Ratio IC50 (Homo sapiens): 28

Fc1ccc2nc(-c3cccnc3)n(CC(F)(F)F)c2c1
IC50 [1]: 561 nM
IC50 [2]: > 8330 nM
Ratio IC50 (Homo sapiens): > 15

N#Cc1cc2c(cc1F)nc(-c1cncc(F)c1)n2C1CC1
IC50 [1]: 1 nM
IC50 [2]: 225 nM
Ratio IC50 (Homo sapiens): 225

CCn1c(-c2cccnc2)nc2ccc(F)cc21
IC50 [1]: 35 nM
IC50 [2]: 2100 nM
Ratio IC50 (Homo sapiens): 60

Fc1cncc(-c2nc3cc(F)c(Cl)cc3n2C2CC2)c1
IC50 [1]: 0.8 nM
IC50 [2]: 251 nM
Ratio IC50 (Homo sapiens): 296

Fc1cccc2nc(-c3cccnc3)n(C3CC3)c12
IC50 [1]: 107 nM
IC50 [2]: > 10000 nM
Ratio IC50 (Homo sapiens): > 93

FC(F)(F)c1ccc2nc(-c3cccnc3)n(C3CC3)c2c1
IC50 [1]: 254 nM
IC50 [2]: 1830 nM
Ratio IC50 (Homo sapiens): 7

N#Cc1cncc(-c2nc3cc(F)c(F)cc3n2C2CC2)c1
IC50 [1]: 22.3 nM
IC50 [2]: 1550 nM
Ratio IC50 (Homo sapiens): 70

Fc1cc2nc(-c3cnccc3C(F)(F)F)n(C3CC3)c2cc1F
IC50 [1]: 8.1 nM
IC50 [2]: 795 nM
Ratio IC50 (Homo sapiens): 98

CC(C)(C)n1c(-c2cccnc2)nc2ccc(F)cc21
IC50 [1]: > 5000 nM
IC50 [2]: > 10000 nM

Fc1cccc2c1nc(-c1cccnc1)n2C1CC1
IC50 [1]: 219 nM
IC50 [2]: > 8330 nM
Ratio IC50 (Homo sapiens): > 38

COc1ccc2c(c1)nc(-c1cccnc1)n2C1CC1
IC50 [1]: > 1000 nM
IC50 [2]: > 10000 nM

Fc1cc2nc(-c3cccnc3)n(C3CC3)c2cc1Cl
IC50 [1]: 0.4 nM
IC50 [2]: 334 nM
Ratio IC50 (Homo sapiens): 835

Fc1ccc2nc(-c3cccnc3)n(Cc3ccccc3)c2c1
IC50 [1]: 607 nM
IC50 [2]: > 8330 nM
Ratio IC50 (Homo sapiens): > 14

Clc1ccc2nc(-c3cccnc3)n(C3CC3)c2c1
IC50 [1]: 2.2 nM
IC50 [2]: 477 nM
Ratio IC50 (Homo sapiens): 215

N#Cc1cc2c(cc1F)nc(-c1cccnc1)n2C1CC1
IC50 [1]: 0.6 nM
IC50 [2]: 117 nM
Ratio IC50 (Homo sapiens): 195

COc1c(C)cncc1-c1nc2cc(F)c(F)cc2n1C1CC1
IC50 [1]: 0.6 nM
IC50 [2]: 435 nM
Ratio IC50 (Homo sapiens): 709

Reference: ChEMBL document CHEMBL3580617, “Discovery of Benzimidazole CYP11B2 Inhibitors with in Vivo Activity in Rhesus Monkeys” (ACS Med Chem Lett, 2015)
